The text below walks through data of article PMC4144739 (The Journal of Experimental Medicine, 2014).

“Also recorded” adds a separate entry of the source.

For series [1] the following is noted: uric acid administration; ref Scott et al., 2002; cited from earlier work.
Series [2] has as its system inflammasomes in monocytes. The conditions noted are these: crystals of uric acid; cited from earlier work.
Series [3] can be described thus: Solubility in physiological buffers. The series is classed as physicochemical.
The nature of series [4]: Amyloid fibril formation. The series is classed as physicochemical. The conditions noted are these: physiological buffers; ThT staining; Fig. S1. The method, boiled down:
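Hexapeptide (200 µg in 50 µl) was combined with 100 mM MES pH 7.4 and a 1 M solution at the appropriate pH, then incubated at 37°C. ThT (10 µM solution, pre-addition) was added. Fluorescence was read at 485 nm with excitation at 440 nm. Run in triplicate and repeated twice.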

The subject of series [5] is type 1 IFN (murine IFN-α4, 5, 12, and 13; consensus primers). As to the kind of experiment: Type 1 IFN induced in PBCs of healthy C57BL/6 mice. Type of series: in vivo, mouse (C57BL/6). As to conditions: compared with peptides that readily form fibrils.
For series [6] the following is noted: ref Kurnellas et al., 2013; cited from earlier work.
The nature of series [7]: EAE induced by adoptive transfer of Th17 lymphocytes, clinical signs. The conditions noted are these: 2 µg daily for 21 d beginning the day after adoptive transfer; groups of 10 mice. Type of series: in vivo, mouse (C57BL/6J). In a few lines:
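Donor female C57BL/6J mice were immunised s.c. with MOG35-55 in CFA. On day 10, spleen and draining lymph node cells were restimulated for 3 d with 10 µg/ml MOG35-55 plus 10 ng/ml IL-23. Cells (15 × 10^6 per mouse) were given i.p. to 9-wk-old female recipients. PBS served as control. Mice were scored daily on a 0–5 scale, with atypical EAE scored separately.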

On to `O=c1[nH]c(=O)c2[nH]c(=O)[nH]c2[nH]1` [uric acid], for which the “therapeutic effect in EAE” value in series [1] is given as “therapeutic benefit”. The “endocytosis and inflammasome induction” value in series [2] was “endocytosed and induce inflammasomes with subsequent secretion of IL-1β by monocytes”.

As for Ac-VQIVYK-NH2 [Tau 623–628], the “solubility in physiological buffers” value in series [3] is recorded as “limited solubility in physiological buffers”.

In the case of SSTNVG [Amylin 28–33], the “amyloid fibril formation in vitro” value in series [4] is on record as “do not readily form fibrils in physiological buffers; also recorded: did not form detectable amounts of fibrils in vitro”. In addition, the “type 1 IFN production (summary)” value in series [5] is “stimulated significantly less type 1 IFN production”. Further, in series [6], the “therapeutic effect of polar, nonionizable peptides in active EAE” value is recorded as “therapeutic”. The “clinical signs of Th17-induced EAE, 2 µg” value in series [7] is reported as “therapeutic in Th17-induced EAE”.
